Experimental data published in ChEMBL document CHEMBL3351269, “Phenylimidazoles as potent and selective inhibitors of coagulation factor XIa with in vivo antithrombotic activity” (J Med Chem, 2014).

Columns and labels:
[1] = Half life in rabbit plasma at 0.5 mg/kg, iv; assay type: ADME, organism-based, Oryctolagus cuniculus; set-up: dose 0.5 mg/kg, route intravenous
In short: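 Single iv dose of 0.5 mg/kg in rabbits; concentrations measured in rabbit plasma.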

[2] = Anticoagulant activity in rabbit plasma assessed as concentration required to 2 fold prolong clotting time by aPTT assay; assay type: functional, Oryctolagus cuniculus
[3] = Anticoagulant activity in healthy human plasma assessed as concentration required to 2 fold prolong clotting time by aPTT assay; assay type: functional
In short: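 Citrated human plasma from healthy volunteers (one-tenth volume 0.11 M buffered citrate; spun 2000g, 10 min, kept on ice). Inhibitor from 10 mM DMSO stock, diluted in plasma, up to seven concentrations. aPTT with Alexin: plasma warmed 1 min at 37 °C, reagent added, CaCl2 2 min later. Duplicates, as ratio to baseline. EC2x by linear interpolation, as total plasma concentration.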

[4] = Inhibition of rabbit coagulation thrombin using pyro-Glu-Pro-Argp-NA as substrate by spectrophotometric analysis; set-up: species or system Oryctolagus cuniculus
[5] = Inhibition of rabbit coagulation factor 11a using p-nitroaniline as substrate assessed as substrate hydrolysis by spectrophotometrically; set-up: species or system Oryctolagus cuniculus
[6] = molecular target: Coagulation factor XI (Homo sapiens, UniProt P03951); experiment: Inhibition of human coagulation factor 11a using p-nitroaniline as substrate assessed as substrate hydrolysis by spectrophotometrically
Chain of Coagulation factor XI (P03951 19-387 limits assumed): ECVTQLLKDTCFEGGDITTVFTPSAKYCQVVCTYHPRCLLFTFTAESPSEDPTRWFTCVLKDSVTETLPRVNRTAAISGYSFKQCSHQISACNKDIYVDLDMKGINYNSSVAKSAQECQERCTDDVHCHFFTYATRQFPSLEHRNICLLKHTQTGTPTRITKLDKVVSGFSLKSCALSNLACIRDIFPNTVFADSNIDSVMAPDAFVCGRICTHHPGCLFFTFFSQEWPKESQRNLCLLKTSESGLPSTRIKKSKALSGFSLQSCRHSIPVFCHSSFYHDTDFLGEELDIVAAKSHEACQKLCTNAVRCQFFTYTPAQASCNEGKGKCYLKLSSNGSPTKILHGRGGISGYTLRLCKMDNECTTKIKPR
Chain of Coagulation factor XI (P03951 388-625 limits assumed): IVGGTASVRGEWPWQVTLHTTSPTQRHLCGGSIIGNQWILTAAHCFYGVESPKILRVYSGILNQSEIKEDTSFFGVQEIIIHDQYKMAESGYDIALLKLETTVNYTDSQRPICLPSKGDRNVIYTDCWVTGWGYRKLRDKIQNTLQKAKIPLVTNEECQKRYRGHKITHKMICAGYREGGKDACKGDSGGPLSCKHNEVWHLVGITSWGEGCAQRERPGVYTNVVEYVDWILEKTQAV
In short: (§1)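 Purified human enzymes; reaction started by adding enzyme to substrate with or without inhibitor, excess substrate and inhibitor over enzyme, 1% DMSO, room temperature, 10–120 min. pNA read at 405 nm. FXIa, FXIIa and chymotrypsin in HEPES pH 7.4 with NaCl, KCl and PEG; FXa and kallikrein in phosphate pH 7.5; FVIIa in HEPES with CaCl2. IC50 from duplicates over 8–11 concentrations, converted to Ki assuming competitive inhibition.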

[7] = Plasma protein binding in rabbit at 0.5 mg/kg, iv; assay type: ADME, organism-based, Oryctolagus cuniculus; set-up: dose 0.5 mg/kg, route intravenous; settings: read-out: PPB (converted)
[8] = molecular target: T1, Coagulation factor VII (Homo sapiens, UniProt P08709); experiment: Inhibition of human coagulation factor 7a using H-(D)-Ile-Pro-Arg-pNA as substrate by spectrophotometric analysis; in short: as §1
T1 sequence (P08709 whole entry): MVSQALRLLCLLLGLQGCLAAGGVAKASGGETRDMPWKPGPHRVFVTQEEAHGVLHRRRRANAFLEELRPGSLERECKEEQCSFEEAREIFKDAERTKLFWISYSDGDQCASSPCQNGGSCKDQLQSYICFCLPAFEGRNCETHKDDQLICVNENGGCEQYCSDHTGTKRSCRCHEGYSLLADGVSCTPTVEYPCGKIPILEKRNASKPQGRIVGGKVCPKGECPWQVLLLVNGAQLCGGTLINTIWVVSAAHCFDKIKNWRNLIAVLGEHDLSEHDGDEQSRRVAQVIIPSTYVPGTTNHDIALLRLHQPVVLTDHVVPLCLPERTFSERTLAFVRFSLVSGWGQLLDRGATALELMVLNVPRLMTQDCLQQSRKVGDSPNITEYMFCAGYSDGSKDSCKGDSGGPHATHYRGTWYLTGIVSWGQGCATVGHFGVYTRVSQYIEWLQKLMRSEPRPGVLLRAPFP

[9] = molecular target: T2, Coagulation factor X (Oryctolagus cuniculus, UniProt O19045); experiment: Inhibition of rabbit coagulation factor 10a using N-benzoyl-Ile-Glu-(OH, OMe)-Gly-Arg-pNA as substrate by spectrophotometric analysis
T2 sequence (O19045 whole entry): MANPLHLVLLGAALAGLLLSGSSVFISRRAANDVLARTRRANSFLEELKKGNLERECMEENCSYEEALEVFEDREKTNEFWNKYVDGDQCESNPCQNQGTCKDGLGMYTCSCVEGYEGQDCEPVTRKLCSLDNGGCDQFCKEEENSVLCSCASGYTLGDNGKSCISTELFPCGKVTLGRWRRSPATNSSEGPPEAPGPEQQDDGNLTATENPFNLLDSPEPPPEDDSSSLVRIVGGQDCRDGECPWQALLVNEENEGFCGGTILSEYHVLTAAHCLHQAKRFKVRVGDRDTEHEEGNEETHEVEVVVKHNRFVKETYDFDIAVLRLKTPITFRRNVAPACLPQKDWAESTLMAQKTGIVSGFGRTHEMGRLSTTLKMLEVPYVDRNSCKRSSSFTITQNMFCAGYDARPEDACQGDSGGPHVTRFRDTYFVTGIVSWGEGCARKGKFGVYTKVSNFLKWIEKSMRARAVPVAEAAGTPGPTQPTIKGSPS

Compound `NC[C@H]1CC[C@H](C(=O)N[C@@H](Cc2ccccc2)c2nc(-c3ccc4c(N)n[nH]c4c3)c(Cl)[nH]2)CC1.O=C(O)C(F)(F)F` has a half-life [1] of 1 h, a 2aPTT [2] of 2 µM and a 2aPTT [3] of 1 µM. The Ki [4] was > 20000 nM, the Ki [5] was 0.6 nM and the Ki [6] was 0.3 nM. For the same compound, the fraction unbound [7] was 0.15, the Ki [8] was 4220 nM and the Ki [9] was > 10000 nM.
